Data set [1] addresses T1, Proteasome Macropain subunit MB1 (Homo sapiens, UniProt P28074).
T1 sequence (P28074 whole entry): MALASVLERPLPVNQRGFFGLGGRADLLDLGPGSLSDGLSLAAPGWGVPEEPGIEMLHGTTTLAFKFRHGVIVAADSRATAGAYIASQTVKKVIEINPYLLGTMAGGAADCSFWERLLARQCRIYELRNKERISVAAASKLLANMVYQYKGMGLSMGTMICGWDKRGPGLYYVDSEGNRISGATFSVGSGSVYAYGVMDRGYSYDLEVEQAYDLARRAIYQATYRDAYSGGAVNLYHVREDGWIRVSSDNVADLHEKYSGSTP
The experiment in a line: Inhibition of human chymotrypsin-like activity of 20S constitutive proteasome using Suc-LLVY-AMC as substrate preincubated for 15 mins followed by substrate addition by fluorescence assay.

Data set [2] concerns the target T2, Proteasome Macropain subunit MB1 (Homo sapiens) (UniProt P28074).
T2 sequence (whole entry): T1 sequence (P28074 whole entry)
The data set can be described thus: Inhibition of human chymotrypsin-like activity of 20S constitutive proteasome at 10 uM using Suc-LLVY-AMC as substrate preincubated for 15 mins followed by substrate addition by fluorescence assay relative to control.

The nature of data set [3]: Stability in human liver microsomes at 1 uM measured after 30 mins in presence of NADPH by LC-MS/MS analysis. It is filed as ADME, Microsome. To be noted: 0.5 h. The gist of the method: (§1)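 Pooled human liver microsomes at 1.0 mg/mL protein in 0.1 M phosphate buffer saline pH 7.4 with 1 mM NADPH, preincubated 5 min at 37 °C. Reaction started by adding test compound at 1 μM, then incubated 0, 10, 20 or 30 min. Compound disappearance monitored.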

The next data set relates to MV4-11. The data set can be described thus: Antiproliferative activity against human MV4-11 cells after 72 hrs by MTS/PMS assay. The class given is functional, cell-based. To be noted: MV4-11, 72 h. The gist of the method:
(§2)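 Cells kept at 37 °C, 5% CO2; RPMI 8226 and MM.1S in RPMI-1640, MV-4-11 in IMDM, each with 10% FBS and penicillin/streptomycin. Seeding per well: RPMI 8226 5×10³, MM.1S 3×10⁴, MV-4-11 8×10³. Graded compound concentrations or 0.2% DMSO for 72 h. MTS/PMS added for 2-4 h at 37 °C, OD read at 490 nm minus 690 nm background. IC50 from variable-slope sigmoidal fit.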

The next data set relates to HGC-27. The data set can be described thus: Antiproliferative activity against human HGC27 cells after 72 hrs by MTT assay. It is filed as functional, cell-based. To be noted: HGC-27, 72 h. The gist of the method:
(§3)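 Cells kept at 37 °C, 5% CO2; HGC27 in RPMI-1640 and HepG2 in IMDM, each with 10% FBS and penicillin/streptomycin. Seeded at 1×10⁵ cells/well, then exposed to graded compound concentrations or 0.2% DMSO for 72 h. MTT (5 mg/mL) added for 4 h, formazan dissolved in DMSO, absorbance read at 570 nm. Inhibition = (A_control − A_sample)/A_control; IC50 from variable-slope sigmoidal fit.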
(Tetrazolium assays rely on reduction of a dye to a coloured formazan, in cell work by metabolically active cells.)

The subject of the next data set is MM1.S. The experiment in a line: Antiproliferative activity against human MM1S cells after 72 hrs by MTS/PMS assay. It is filed as functional, cell-based. The gist of the method:
as §2

A further data set has as its system HepG2. The data set can be described thus: Antiproliferative activity against human HepG2 cells after 72 hrs by MTT assay. The class given is functional, cell-based. To be noted: HepG2, 72 h. The gist of the method: as §3
A further data set deals with RPMI-8226. The data set can be described thus: Antiproliferative activity against human RPMI8226 cells after 72 hrs by MTS/PMS assay. The class given is functional, cell-based. To be noted: RPMI-8226, 72 h. The gist of the method:
as §2

Data set [4] addresses T3, Proteasome subunit beta type-8 (Homo sapiens, UniProt P28062).
T3 sequence (P28062 whole entry): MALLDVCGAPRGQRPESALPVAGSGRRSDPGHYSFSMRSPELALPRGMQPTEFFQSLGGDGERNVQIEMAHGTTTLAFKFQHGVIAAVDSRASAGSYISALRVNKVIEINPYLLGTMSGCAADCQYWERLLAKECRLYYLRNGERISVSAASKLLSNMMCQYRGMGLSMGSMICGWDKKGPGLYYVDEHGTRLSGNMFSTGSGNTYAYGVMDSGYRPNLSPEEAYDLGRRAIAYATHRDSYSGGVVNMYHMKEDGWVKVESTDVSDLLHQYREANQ
The experiment in a line: Inhibition of 20S immunoproteasome LMP7 (unknown origin) using Ac-ANW-AMC as substrate preincubated for 15 mins followed by substrate addition by fluorescence assay.

Data set [5] can be described thus: Stability in human liver microsomes assessed as drug degradation at 1 uM measured within 30 mins in presence of NADPH by LC-MS/MS analysis. To be noted: read-out: Drug degradation. It is filed as ADME, Microsome. The gist of the method:
as §1
In general terms: Liver microsomes are vesicles of endoplasmic reticulum, rich in cytochrome P450 enzymes.

The IC50 is the concentration at which inhibition is half-maximal. A lower IC50 goes with inhibition by little substance. One may read the inhibition as how much of the control response was suppressed.

SMILES strings stand for the structures.

With `CC(C)N(CC(=O)Nc1ccnnc1)C(=O)COc1ccc(Br)cc1`, in [1], half-maximal inhibition (IC50) was put at 405 nM.

Compound `CCCc1ccc(OCC(=O)N(CCC(=O)Nc2cccnc2)C(C)C)cc1` registered an inhibition in data set [2] of 15.5%.

Consider `CCCc1ccc(OCC(=O)N(CC(=O)Nc2cccc(OC)c2)C(C)C)cc1`, for which half-maximal inhibition in data set [1] (IC50) required 2000 nM.

`CC(C)N(CC(=O)Nc1ccnnc1)C(=O)COc1ccc(C(F)(F)F)cc1` returned an IC50 in [1] of 952 nM.

The compound `CCCc1ccc(OCC(=O)N(CC(=O)Nc2ccc3ccccc3c2)C(C)C)cc1` showed an IC50 in data set [1] of 5910 nM.

Consider `CCCc1ccc(OCC(=O)N(CC(=O)Nc2ccc(C#N)cc2)C(C)C)cc1`, for which the midpoint of inhibition in [1], the IC50, lay at 361 nM.

Regarding `CCCc1ccc(OCC(=O)N(CC(=O)Nc2cccnc2)C(C)C)cc1`, the inhibition in [2] was found to be 58.2%. The IC50 in data set [1] was determined as 1680 nM. Further, in data set [3], the Stability result is “Stable”.

As to `CCCc1ccc(OCC(=O)N(CC(=O)Nc2ccc(C(F)(F)F)cc2)C(C)C)cc1`, in data set [1], the IC50 is 922 nM.

As for `CCCc1ccc(OCC(=O)N(CCNC(=O)c2cccnc2)C(C)C)cc1`, the inhibition in [2] worked out at 30.8%.

`CCCc1ccc(OCC(=O)N(CCC(=O)NCc2cccnc2)C(C)C)cc1` returned an inhibition in [2] of 12.7%.

Take `CCCc1ccc(OCC(=O)N(CC(=O)Nc2ccon2)C(C)C)cc1`: the IC50 in data set [1] stood at 2010 nM.

Take `CCCc1ccc(OCC(=O)N(CC(=O)NCc2cccnc2)C(C)C)cc1`: the inhibition in data set [2] was determined as 1.16%.

As for `CC(C)Cc1ccc(OCC(=O)N(CC(=O)Nc2ccnnc2)C(C)C)cc1`, in data set [1], the IC50 was found to be 118 nM.

`CCCc1ccc(OCC(=O)N(CC(=O)Nc2ccncc2)C(C)C)cc1`: the IC50 in data set [1] came to 100 nM.

The compound `CCCCCc1ccc(OCC(=O)N(CC(=O)Nc2ccnnc2)C(C)C)cc1` had an IC50 in data set [1] of 64 nM.

In turn, `CCCc1ccc(OCC(=O)N(CC(=O)Nc2cnccn2)C(C)C)cc1` yielded an IC50 in [1] of 395 nM.

As to `CCCc1ccc(OCC(=O)N(CC(=O)Nc2cncnc2)C(C)C)cc1`, in [1], the midpoint of inhibition, the IC50, lay at 280 nM.

In [1], `CCOc1ccc(OCC(=O)N(CC(=O)Nc2ccnnc2)C(C)C)cc1` gave an IC50 of 259 nM.

In turn, `CCCc1ccc(OCC(=O)N(CC(=O)Nc2ccnnc2)C(C)C)cc1` had an IC50 in [1] of 89 nM.

`CCc1ccc(OCC(=O)N(CC(=O)Nc2ccnnc2)C(C)C)cc1` registered an IC50 in data set [1] of 243 nM.

`CC(C)N(CC(=O)Nc1ccnnc1)C(=O)COc1ccc(CCO)cc1`: it took 968 nM to reach half-maximal inhibition in data set [1] (IC50).

`CCCc1ccc(OCC(=O)N(CC(=O)Nc2nncs2)C(C)C)cc1` came in with an IC50 in [1] of 3860 nM.

In [1], `COC(=O)Cc1ccc(OCC(=O)N(CC(=O)Nc2ccnnc2)C(C)C)cc1` displayed an IC50 of 1560 nM.

`CCCc1ccc(OCC(=O)N(CC(=O)Nc2ccc(OC)c(OC)c2)C(C)C)cc1` registered an IC50 in data set [1] of 4730 nM.

Consider `CCCCc1ccc(OCC(=O)N(CC(=O)Nc2ccnnc2)C(C)C)cc1`, for which the concentration for half-maximal inhibition (IC50) with MV4-11 was more than 20 µM; in data set [1], 49 nM; in the data set with HGC-27 it was 4.62 µM; in the data set on MM1.S, more than 20 µM; with HepG2, 3910 nM; in the data set on RPMI-8226, more than 20 µM. For the same compound, the IC50 in data set [4] is more than 10 µM. In [3], the Stability result was “Stable”.

On to `CCCc1ccc(OCC(=O)N(CC(=O)Nc2nc3ccc(OC)cc3s2)C(C)C)cc1`, for which, in data set [1], it took 1110 nM to reach half-maximal inhibition (IC50).

`COc1ccc(OCC(=O)N(CC(=O)Nc2ccnnc2)C(C)C)cc1` yielded an IC50 in [1] of 579 nM.

As for `CCCc1ccc(OCC(=O)N(Cc2nc(-c3cccnc3)no2)C(C)C)cc1`, in data set [2], the inhibition was found to be 80.2%. For the same compound, the metabolised at 0.5 h, 1 µM in data set [5] was more than 50%. Besides, the IC50 is more than 20 µM with MV4-11; 92 nM in data set [1]; 3.35 µM in the data set on HGC-27; more than 20 µM in the data set on MM1.S; 2950 nM with HepG2; more than 20 µM in the data set on RPMI-8226. For the same compound, in data set [4], the IC50 is more than 10 µM.

The compound `CCCc1ccc(OCC(=O)N(CCNC(=O)Nc2cccnc2)C(C)C)cc1` gave an inhibition in data set [2] of 13.8%.

In data set [2], `CCCc1ccc(OCC(=O)N(CCNC(=O)NCc2cccnc2)C(C)C)cc1` gave an inhibition of 38.7%.

In the case of `CCCc1ccc(OCC(=O)N(CC(=O)Nc2ccc(F)cc2)C(C)C)cc1`, 1200 nM corresponded to half-maximal inhibition in [1] (IC50).

In the case of `CCCc1ccc(OCC(=O)N(CC(=O)Nc2ccccn2)C(C)C)cc1`, in [1], the midpoint of inhibition, the IC50, lay at 836 nM.

As for `Cc1ccc(OCC(=O)N(CC(=O)Nc2ccnnc2)C(C)C)cc1`, in data set [1], the IC50 worked out at 481 nM.

As to `CCCc1ccc(OCC(=O)N(CC(=O)Nc2ccccc2OC)C(C)C)cc1`, in data set [1], the IC50 was more than 10000 nM.

On to `CCCc1ccc(OCC(=O)N(CC(=O)Nc2ccc(S(C)(=O)=O)cc2)C(C)C)cc1`, for which the IC50 in the data set on MV4-11 is more than 20 µM; in data set [1] it was 230 nM; in the data set on HGC-27 it was 2.47 µM; in the data set on MM1.S, more than 20 µM; with HepG2 it was 2870 nM; in the data set on RPMI-8226 it was more than 20 µM. The IC50 in data set [4] is more than 10 µM.

As to `CCCc1ccc(OCC(=O)N(CC(=O)Nc2ccc(OC)cc2)C(C)C)cc1`, the midpoint of inhibition in data set [1], the IC50, lay at 952 nM.

(Values after ChEMBL document CHEMBL4325885, “Design, synthesis, and biological evaluation of novel phenol ether derivatives as non-covalent proteasome inhibitors” (Eur J Med Chem, 2019).)
